Test results published in ChEMBL document CHEMBL1147647, “Second generation, orally active, antimalarial, artemisinin-derived trioxane dimers with high stability, efficacy, and anticancer activity” (J Med Chem, 2006).
Active and inactive are the calls of the source. No cut-off for these calls is given here.

How the values were obtained:
Plasmodium falciparum [1] = assay: Antimalarial activity against chloroquine-sensitive Plasmodium falciparum NF54 in mice (Mus musculus) by peroral dose; type: functional; settings: NF54, po
How it was run: (§1)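 In mice, a single dose of 3, 10 or 30 mg/kg was given orally or subcutaneously. ED50 in mg/kg was derived from these doses following a published protocol.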

HeLa = assay: Antiproliferative activity against HeLa cell line; type: functional, cell-based; settings: Homo sapiens
How it was run: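 HeLa human cervical cancer cells were tested in vitro with an XTT tetrazolium colorimetric proliferation assay, using a modified version of a reported protocol. IC50 was determined.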

Plasmodium falciparum [2] = assay: Antimalarial activity against chloroquine-sensitive Plasmodium falciparum NF54 in mice (Mus musculus) by subcutaneous dose; type: functional; settings: NF54, sc; how it was run: as §1
Plasmodium falciparum [3] = assay: Antimalarial activity against chloroquine-sensitive Plasmodium falciparum NF54; type: functional, organism-based
SK-MEL-5 = assay: Antiproliferative activity against SK-MEL-5 cell line; type: functional, cell-based; settings: Homo sapiens
How it was run: (§2)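 Growth inhibition was tested in vitro across the NCI Developmental Therapeutics Program 60-line human cancer panel at nanomolar to micromolar concentrations.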

BT-549 = assay: Antiproliferative activity against BT549 cell line; type: functional, cell-based; settings: Homo sapiens; how it was run: as §2
HOP-92 = assay: Antiproliferative activity against HOP92 cell line; type: functional, cell-based; settings: Homo sapiens; how it was run: as §2

SMILES	ED50 (Plasmodium falciparum [2]) [mg/kg]	IC50 (Plasmodium falciparum [3]) [nM]	further results
C[C@H]1[C@@H](Cc2cc(CO)c(CO)cc2C[C@H]2O[C@@H]3O[C@]4(C)CC[C@H]5[C@H](C)CC[C@@H]([C@H]2C)[C@@]35OO4)O[C@@H]2O[C@]3(C)CC[C@H]4[C@H](C)CC[C@@H]1[C@@]24OO3	0.06	0.77	ED50 (Plasmodium falciparum [1]): 2.6 mg/kg; IC50 (HeLa): 46.5 nM
COC(=O)c1cc(C[C@H]2O[C@@H]3O[C@]4(C)CC[C@H]5[C@H](C)CC[C@@H]([C@H]2C)[C@@]35OO4)c(C[C@H]2O[C@@H]3O[C@]4(C)CC[C@H]5[C@H](C)CC[C@@H]([C@H]2C)[C@@]35OO4)cc1C(=O)OC	0.71	1.6	IC50 (HeLa): 500 nM; Activity (SK-MEL-5): Active; Activity (BT-549): Active; Activity (HOP-92): Active
C[C@H]1[C@H](OC(=O)CCC(=O)[O-])O[C@@H]2O[C@@]3(C)CC[C@H]4[C@H](C)CC[C@@H]1[C@@]24OO3.[Na+] [SODIUM ARESUNATE]	2.2		ED50 (Plasmodium falciparum [1]): 4 mg/kg
CCOP(=O)(OCC)OCc1cc(C[C@H]2O[C@@H]3O[C@]4(C)CC[C@H]5[C@H](C)CC[C@@H]([C@H]2C)[C@@]35OO4)c(C[C@H]2O[C@@H]3O[C@]4(C)CC[C@H]5[C@H](C)CC[C@@H]([C@H]2C)[C@@]35OO4)cc1COP(=O)(OCC)OCC		3	
C=C(C[C@H]1O[C@@H]2O[C@]3(C)CC[C@H]4[C@H](C)CC[C@@H]([C@H]1C)[C@@]24OO3)C(=C)C[C@H]1O[C@@H]2O[C@]3(C)CC[C@H]4[C@H](C)CC[C@@H]([C@H]1C)[C@@]24OO3		2.9	
C[C@H]1[C@@H](Cc2cc3c(cc2C[C@H]2O[C@@H]4O[C@]5(C)CC[C@H]6[C@H](C)CC[C@@H]([C@H]2C)[C@@]46OO5)COP(=O)(Oc2ccccc2)OC3)O[C@@H]2O[C@]3(C)CC[C@H]4[C@H](C)CC[C@@H]1[C@@]24OO3 (some centres not stated)		3.7	
C[C@H]1[C@@H](Cc2cc(C(=O)O)c(C(=O)O)cc2C[C@H]2O[C@@H]3O[C@]4(C)CC[C@H]5[C@H](C)CC[C@@H]([C@H]2C)[C@@]35OO4)O[C@@H]2O[C@]3(C)CC[C@H]4[C@H](C)CC[C@@H]1[C@@]24OO3		360	
C[C@@H]1CC[C@H]2[C@@H](C)C(=O)O[C@@H]3O[C@@]4(C)CC[C@@H]1[C@]32OO4 [ARTEMISININ]		6.6	
